From PubChem BioAssay
This is a sample that favours compounds with a hit; in the whole collection about 2.6% have one here.
DENV2 CPE rescue: DENV2-induced cell death inhibition. DENV2-infected cells, cytopathic effect rescue, plate reader. CPE inhibition, % at 9.99 µM. 350,000 compounds, 1.7% hits. AID 651640; in the data active means CPE inhibition above about 20%, passing the limit was not always enough; tested in BHK-21 cells;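 further: 0% = median of neutral control wells and 100% = median of positive control wells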
miR122 inh: blocks miR-122 activity in Huh7 sensor cells; Huh7 miR-122 Renilla luciferase sensor, 48 h; neutral wells = 0, positive control = 100; activation (reporter increase), % at 12.5 µM; 340,000 compounds, 0.3% hits; AID 602342;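 active means mean replicate activation score at least 90 and every replicate individually at or above 90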;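 further: higher luciferase means less miR-122 activity so hits act as miR-122 inhibitors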
CFTR F508del cor: correctors of CFTR F508del function in bronchial epithelial cells; activity (quench increase), % at 7.58 µM; CFBE cells, YFP halide quenching; stimulated with forskolin plus potentiator P3; % fluorescence drop versus neutral controls; 350,000 compounds, 0.36% hits;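 active means mean added fluorescence quench of at least 8% versus neutral control, with both replicates also reaching 8%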;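 further: cells transiently co-express mutant CFTR-F508del with the halide-sensitive YFP; corrector assay measuring rescue of mutant channel to the surface after 24 h compound exposure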
E-sel inducer: E-selectin induction on HUVECs; P16581; HUVEC E-selectin immunofluorescence imaging; normalized: neutral wells 0, TNF-alpha wells 100; activation, % at 7.58 µM; 260,000 compounds, 0.37% hits;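 active means mean E-selectin-positive cell signal at least 10% of the positive control, reached in at least 60% of replicates, without over 20% cell loss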
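System: HUVEC, human umbilical vein endothelial cells; quantity: 3,000 cells/well; buffer or medium: EGM-2 medium, gelatin-coated wells; dosing: single-point compound dose; detection: immunofluorescence imaging; evaluation: % PE-positive cells; benchmarks: TNF-alpha, DMSO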
ERAP1 HTS inh: inhibitors of human ERAP1 aminopeptidase | Q9NZ08 | recombinant ERAP1, Leu-AMC fluorescence, 60 min | inhibition, % at 10.7 µM | 340,000 compounds, 0.15% hits | AID 652197;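 active means mean replicate inhibition of at least 30%, or all replicates individually reaching that 30% level; inactive means mean below 30% and not every replicate reaching it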;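 further: 0% = neutral control wells and 100% = L-leucinethiol positive control wells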
Target sequence (Q9NZ08 whole entry, looked up): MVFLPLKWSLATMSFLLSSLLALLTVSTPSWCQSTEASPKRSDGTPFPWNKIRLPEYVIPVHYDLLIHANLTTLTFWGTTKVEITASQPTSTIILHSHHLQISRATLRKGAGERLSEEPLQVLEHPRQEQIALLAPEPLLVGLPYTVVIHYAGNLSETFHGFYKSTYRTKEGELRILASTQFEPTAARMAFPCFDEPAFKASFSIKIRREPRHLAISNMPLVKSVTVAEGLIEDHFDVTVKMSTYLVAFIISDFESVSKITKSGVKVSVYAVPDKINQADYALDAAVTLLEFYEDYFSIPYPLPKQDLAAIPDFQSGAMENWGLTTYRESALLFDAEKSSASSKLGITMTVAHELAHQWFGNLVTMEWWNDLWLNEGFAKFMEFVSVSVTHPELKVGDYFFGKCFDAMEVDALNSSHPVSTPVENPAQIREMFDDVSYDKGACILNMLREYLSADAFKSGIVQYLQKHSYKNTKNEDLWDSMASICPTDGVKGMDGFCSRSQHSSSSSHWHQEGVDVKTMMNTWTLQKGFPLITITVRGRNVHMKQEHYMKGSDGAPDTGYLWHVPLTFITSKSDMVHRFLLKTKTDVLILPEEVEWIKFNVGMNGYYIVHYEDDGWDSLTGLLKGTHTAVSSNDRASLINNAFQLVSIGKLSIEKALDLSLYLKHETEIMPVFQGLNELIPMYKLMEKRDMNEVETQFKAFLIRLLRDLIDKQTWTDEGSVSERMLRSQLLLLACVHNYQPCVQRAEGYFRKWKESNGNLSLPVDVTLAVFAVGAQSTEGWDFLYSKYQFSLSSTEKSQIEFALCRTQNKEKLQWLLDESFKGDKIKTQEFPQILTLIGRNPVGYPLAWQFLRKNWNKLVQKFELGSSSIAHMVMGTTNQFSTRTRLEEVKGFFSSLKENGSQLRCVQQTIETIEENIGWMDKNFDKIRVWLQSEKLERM
GSIS activator: GLuc luminescence reporter in INS-1E cells, primary screen for activators of glucose-dependent secretion of insulin. INS-1E GLuc reporter insulin secretion, 2-3 h. activation, % at 16.6 µM. 370,000 compounds, 0.61% hits. AID 743287;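 active means lowest replicate activation of at least 40%, so every replicate reaches that level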;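 further: 0% = median of neutral control wells and 100% = median of IBMX positive control wells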
The depositor's hits bear a star; ! = not confirmed by another sample; [ ] = remark or other dose.

`Cc1noc(C)c1NC(=O)N(C)C[C@@H]1Oc2c(NC(=O)Nc3ccc(C(F)(F)F)cc3)cccc2C(=O)N([C@@H](C)CO)C[C@H]1C` gave DENV2 CPE rescue 6.6, miR122 inh 0.5[16.7 µM], CFTR F508del cor 3.8 and ERAP1 HTS inh -3.6.
For CNC[C@H]1OCCCC[C@@H](C)Oc2ccc(NS(=O)(=O)c3c(C)noc3C)cc2C(=O)N([C@H](C)CO)C[C@H]1C the results were DENV2 CPE rescue -12.1, miR122 inh 10.7[16.7 µM], CFTR F508del cor 0.7, E-sel inducer -0.2 and GSIS activator -0.1.
For COc1ccc2c3c([nH]c2c1)[C@H](CO)N(CC1CC1)CC31CCN(C(=O)c2ccc(F)cc2)CC1 the results were DENV2 CPE rescue -1.0, CFTR F508del cor 3.8, E-sel inducer 0.1, ERAP1 HTS inh -3.8 and GSIS activator 1.5.
COc1ccc(C(=O)Nc2ccc3c(c2)OCCO3)cc1[N+](=O)[O-] was read as DENV2 CPE rescue -2.3, miR122 inh -1.6, CFTR F508del cor -1.9, E-sel inducer 46.2*, ERAP1 HTS inh 2.4 and GSIS activator 10.0.
`CCCCCCOc1ccc(C(CC(N)=O)C(=O)O)cc1` (stereo unspecified) gave DENV2 CPE rescue 7.5, miR122 inh -3.5, CFTR F508del cor -1.8, E-sel inducer 79.7*, ERAP1 HTS inh 1.7 and GSIS activator 5.1.
For O=S(=O)(NCC[C@@H]1CC[C@H](NS(=O)(=O)c2cccc(Cl)c2)[C@H](CO)O1)c1cccc(F)c1 the results were DENV2 CPE rescue -0.6, CFTR F508del cor 0.5, E-sel inducer 0.0, ERAP1 HTS inh 2.3 and GSIS activator -28.0.
`CC(C)NC(=O)Nc1ccc2c(c1)CC(=O)N([C@H](C)CO)C[C@H](C)[C@H](CN(C)Cc1ccc(Cl)c(Cl)c1)O2` gave DENV2 CPE rescue -1.7, miR122 inh -9.7[16.7 µM], CFTR F508del cor 0.5, E-sel inducer 59.0*, ERAP1 HTS inh 0.1 and GSIS activator -4.5.
CCOC(=O)C1=C(C)N(CCCCCC(=O)O)C(=O)NC1c1ccccc1OC(=O)c1cccs1 (stereo unspecified) was read as DENV2 CPE rescue 47.4*, CFTR F508del cor 2.0, E-sel inducer -0.1, ERAP1 HTS inh 3.2 and GSIS activator -2.7.
COc1ccc(C(=O)NCC(=O)OCC(=O)Nc2sccc2C#N)cc1OC was read as DENV2 CPE rescue 2.3, CFTR F508del cor 0.7, E-sel inducer 9.1 and GSIS activator 50.7*.
CCS(=O)(=O)N1CCCCN2[C@H](CO)[C@H](c3ccc(C#Cc4ccccn4)cc3)[C@@H]2C1 was read as DENV2 CPE rescue -1.2, miR122 inh 9.7[16.7 µM], CFTR F508del cor -1.2, E-sel inducer 0.0, ERAP1 HTS inh 0.7 and GSIS activator -7.8.
For CN(C)C(=O)c1cccc(-c2ccccc2[C@H]2[C@H](C#N)N(C(=O)C3CC3)[C@H]2CO)c1 the results were DENV2 CPE rescue 6.4, CFTR F508del cor -2.7, E-sel inducer -0.1, ERAP1 HTS inh -1.5 and GSIS activator 10.1.
C[C@@H]1CN([C@@H](C)CO)C(=O)CCCn2cc(nn2)CO[C@H]1CN(C)S(=O)(=O)c1ccc(Cl)cc1 was read as DENV2 CPE rescue 20.8*!, miR122 inh -6.0, CFTR F508del cor 6.4, E-sel inducer -0.1, ERAP1 HTS inh -0.9 and GSIS activator 0.4.
Screening CN1OC[C@@H]2CN(C(=O)NC3CCCCC3)[C@H](c3ccc(N4CCCCC4)cc3)C[C@@H]21 returned DENV2 CPE rescue 22.3*, miR122 inh 3.8, CFTR F508del cor -0.7, E-sel inducer -0.2, ERAP1 HTS inh -5.2 and GSIS activator 3.0.
For CC(C)NC(=O)Nc1ccc2c(c1)CC(=O)N([C@@H](C)CO)C[C@H](C)[C@@H](CN(C)Cc1ccc(C(=O)O)cc1)O2 the results were DENV2 CPE rescue inconclusive, miR122 inh -5.7[16.7 µM], CFTR F508del cor -1.6, E-sel inducer 37.2*, ERAP1 HTS inh 0.7 and GSIS activator 3.7.
C[C@H]1CN([C@@H](C)CO)C(=O)c2cc(NC(=O)Nc3ccc(F)cc3)ccc2O[C@H]1CN(C)Cc1ccccc1 was read as DENV2 CPE rescue 24.5*, miR122 inh -15.2[16.7 µM], CFTR F508del cor -1.0, E-sel inducer -0.3, ERAP1 HTS inh -5.0 and GSIS activator -2.4.
`Cc1ccc(S(=O)(=O)N(C)C)cc1NC(=O)c1cc(S(=O)(=O)N2CCCCC2)ccc1N1CCOCC1` gave DENV2 CPE rescue 22.7*, miR122 inh -1.1, CFTR F508del cor -1.3, ERAP1 HTS inh 3.2 and GSIS activator 1.6.
O=C(NCCN1CCCCC1)[C@@H]1N[C@@H]2c3ccc(-c4ccc(F)cc4)c(=O)n3C[C@@H]2[C@H]1CO was read as DENV2 CPE rescue 6.8, miR122 inh 5.2[16.7 µM], CFTR F508del cor -1.4, E-sel inducer 0.0, ERAP1 HTS inh -5.8 and GSIS activator 12.2.
For O=C(c1ccc2c(c1)OCO2)N1CC2(C1)[C@H](c1ccccc1)[C@H](CO)N2C(=O)C1CCC1 the results were DENV2 CPE rescue 5.9, CFTR F508del cor 1.3, E-sel inducer 0.3, ERAP1 HTS inh 2.3 and GSIS activator 0.5.
Screening CC(C(=O)Nc1ccc2c(c1)OCO2)N1CCN(C)CC1 (stereo unspecified) returned DENV2 CPE rescue 4.7, miR122 inh -4.1, CFTR F508del cor -0.3, ERAP1 HTS inh 3.2 and GSIS activator 19.1.
COc1ccccc1/C=C/C(=O)/C=C/c1ccccc1O was read as DENV2 CPE rescue 13.6, miR122 inh 126.3*, CFTR F508del cor -19.2, E-sel inducer 0.4, ERAP1 HTS inh -4.1 and GSIS activator 19.2.
`Cc1cc(C(=O)Nc2cccc3c2O[C@H](CN(C)CC2CCCCC2)[C@@H](C)CN([C@@H](C)CO)C3=O)n(C)n1` gave DENV2 CPE rescue -5.8, miR122 inh 67.3[16.7 µM], CFTR F508del cor 1.8, E-sel inducer 6.4, ERAP1 HTS inh 0.0 and GSIS activator 5.7.
`CCCNC(=O)N1CC2(C1)[C@@H](c1ccccc1)[C@@H](CO)N2Cc1cccc(F)c1` gave DENV2 CPE rescue 2.2, CFTR F508del cor 0.8, E-sel inducer 0.2, ERAP1 HTS inh -1.5 and GSIS activator 9.2.
Cc1c(C)c2c(OCC(=O)O)cc3c(c2oc1=O)CCC(C)(C)O3 was read as DENV2 CPE rescue 11.7, CFTR F508del cor 0.2, E-sel inducer 0.0, ERAP1 HTS inh 0.7 and GSIS activator 248.3*.
Cc1cc(/C=N/n2c(COc3ccccc3C)nc3ccccc3c2=O)c(O)c([N+](=O)[O-])c1 was read as DENV2 CPE rescue -2.0, CFTR F508del cor 8.2*, ERAP1 HTS inh 1.9 and GSIS activator 3.4.
Screening COc1ccc(Nc2n[nH]c(N)c2C(N)=O)cc1 returned DENV2 CPE rescue -2.7, miR122 inh 1.5, CFTR F508del cor 1.1, E-sel inducer 28.1* and GSIS activator 9.5.
`COc1cc(OC)c2c(c1)OC(c1ccc(OC)c(OC)c1)C(O)C2=O` (stereo unspecified) gave DENV2 CPE rescue 32.3*, miR122 inh -0.8, CFTR F508del cor 2.3, ERAP1 HTS inh -1.3 and GSIS activator 9.2.
